Data reported in ChEMBL document CHEMBL3352316, “Optimization of physicochemical properties and safety profile of novel bacterial topoisomerase type II inhibitors (NBTIs) with activity against Pseudomonas aeruginosa” (Bioorg Med Chem, 2014).
Values after ≈ are worked out from the molar mass of the structure shown.

Legend:
[1] = biological target: Sodium-dependent serotonin transporter (Homo sapiens) (UniProt P31645); assay: Inhibition of SERT (unknown origin) at 30 uM
[2] = Partition co-efficient, log D of the compound at pH 7.4 by shake flask method; assay type: physicochemical; conditions: buffer
In short: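 Shake-flask method with 10 mM phosphate buffer pH 7.4 against n-octanol, shaken 1 h at 1200 rpm to equilibrium. Analysis was by LC/UV with MS confirmation.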

[3] = biological target: Sodium-dependent noradrenaline transporter (Homo sapiens) (UniProt P23975); assay: Inhibition of NET (unknown origin) at 30 uM
Sodium-dependent noradrenaline transporter (Homo sapiens), sequence (P23975 whole entry): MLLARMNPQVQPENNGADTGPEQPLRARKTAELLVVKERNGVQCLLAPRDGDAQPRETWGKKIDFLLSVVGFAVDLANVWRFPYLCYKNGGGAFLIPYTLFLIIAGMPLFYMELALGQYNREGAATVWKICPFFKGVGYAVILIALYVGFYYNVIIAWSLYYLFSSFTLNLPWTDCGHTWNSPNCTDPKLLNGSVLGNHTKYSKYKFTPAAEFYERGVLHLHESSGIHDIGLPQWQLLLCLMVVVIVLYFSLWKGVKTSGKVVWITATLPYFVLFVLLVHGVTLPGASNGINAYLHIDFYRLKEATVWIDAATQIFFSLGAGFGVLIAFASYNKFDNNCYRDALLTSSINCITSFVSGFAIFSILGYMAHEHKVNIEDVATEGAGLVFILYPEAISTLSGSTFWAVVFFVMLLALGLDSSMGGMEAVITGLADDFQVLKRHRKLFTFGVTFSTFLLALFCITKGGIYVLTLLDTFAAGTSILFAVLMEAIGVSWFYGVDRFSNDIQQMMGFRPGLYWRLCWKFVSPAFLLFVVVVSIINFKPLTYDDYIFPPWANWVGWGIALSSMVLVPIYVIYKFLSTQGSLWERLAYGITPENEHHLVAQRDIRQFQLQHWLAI

[4] = Clearance in rat at 10 mg/kg, iv; assay type: ADME, organism-based; design: dose 10 mg/kg, route intravenous; conditions: in vivo
In short: (§1)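 Male rats (Wistar Han) and Beagle dogs received 10 mg/kg as a 15 min iv infusion. Serial 200 µL whole-blood samples were taken from 0 to 24 h. Plasma levels were measured by LC–MS/MS against a standard curve after methanol protein precipitation. Parameters were estimated non-compartmentally.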

[5] = tested on: Pseudomonas aeruginosa; assay: Antimicrobial activity against Pseudomonas aeruginosa PAO1 after 18 to 20 hrs by broth microdilution; assay type: functional
In short: (§2)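 Broth microdilution followed CLSI guidelines in Mueller Hinton broth. Inocula were grown 18–20 h at 35 °C on blood agar. Compound in DMSO was tested in doubling dilutions from 64 to 0.06 µg/mL, at 2% DMSO final. Plates were incubated 18–20 h and read at OD 620 nm. MIC was taken as the concentration giving >90% growth inhibition.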

[6] = Aqueous solubility of the compound; assay type: physicochemical; conditions: buffer
[7] = tested on: Escherichia coli; assay: Antimicrobial activity against Escherichia coli W3110 after 18 to 20 hrs by broth microdilution; assay type: functional; conditions: K-12 substr. W3110; in short: as §2
[8] = AUC in rat at 10 mg/kg, iv; assay type: ADME, organism-based; design: dose 10 mg/kg, route intravenous; conditions: plasma; in short: as §1
[9] = biological target: 5-hydroxytryptamine receptor 4 (Homo sapiens) (UniProt Q13639); assay: Inhibition of 5-HT4 receptor (unknown origin) at 30 uM
[10] = Volume of distribution in beagle dog at 10 mg/kg, iv; assay type: ADME, organism-based, Canis lupus familiaris; design: dose 10 mg/kg, route intravenous; conditions: in vivo; in short: as §1
[11] = tested on: Klebsiella pneumoniae; assay: Antimicrobial activity against Klebsiella pneumoniae after 18 to 20 hrs by broth microdilution; assay type: functional; in short: as §2
[12] = Fraction unbound in human plasma by LC/MS-MS analysis; assay type: ADME, cell-free
In short: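 Equilibrium dialysis: 10 µM compound was spiked into human plasma against phosphate buffer and rotated at 37 °C for 16 h. Plasma and buffer concentrations were quantified by LC/MS–MS with a C18 column and ESI MRM detection.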

[13] = Inhibition of Escherichia coli topoisomerase IV ATPase activity
[14] = AUC in beagle dog at 10 mg/kg, iv; assay type: ADME, organism-based, Canis lupus familiaris; design: dose 10 mg/kg, route intravenous; conditions: plasma; in short: as §1
[15] = Clearance in beagle dog at 10 mg/kg, iv; assay type: ADME, organism-based, Canis lupus familiaris; design: dose 10 mg/kg, route intravenous; conditions: in vivo; in short: as §1
[16] = biological target: Voltage-gated inwardly rectifying potassium channel KCNH2 (Homo sapiens, UniProt Q12809); assay: Inhibition of human ERG by cell-based patch clamp method
Voltage-gated inwardly rectifying potassium channel KCNH2, sequence (Q12809 whole entry): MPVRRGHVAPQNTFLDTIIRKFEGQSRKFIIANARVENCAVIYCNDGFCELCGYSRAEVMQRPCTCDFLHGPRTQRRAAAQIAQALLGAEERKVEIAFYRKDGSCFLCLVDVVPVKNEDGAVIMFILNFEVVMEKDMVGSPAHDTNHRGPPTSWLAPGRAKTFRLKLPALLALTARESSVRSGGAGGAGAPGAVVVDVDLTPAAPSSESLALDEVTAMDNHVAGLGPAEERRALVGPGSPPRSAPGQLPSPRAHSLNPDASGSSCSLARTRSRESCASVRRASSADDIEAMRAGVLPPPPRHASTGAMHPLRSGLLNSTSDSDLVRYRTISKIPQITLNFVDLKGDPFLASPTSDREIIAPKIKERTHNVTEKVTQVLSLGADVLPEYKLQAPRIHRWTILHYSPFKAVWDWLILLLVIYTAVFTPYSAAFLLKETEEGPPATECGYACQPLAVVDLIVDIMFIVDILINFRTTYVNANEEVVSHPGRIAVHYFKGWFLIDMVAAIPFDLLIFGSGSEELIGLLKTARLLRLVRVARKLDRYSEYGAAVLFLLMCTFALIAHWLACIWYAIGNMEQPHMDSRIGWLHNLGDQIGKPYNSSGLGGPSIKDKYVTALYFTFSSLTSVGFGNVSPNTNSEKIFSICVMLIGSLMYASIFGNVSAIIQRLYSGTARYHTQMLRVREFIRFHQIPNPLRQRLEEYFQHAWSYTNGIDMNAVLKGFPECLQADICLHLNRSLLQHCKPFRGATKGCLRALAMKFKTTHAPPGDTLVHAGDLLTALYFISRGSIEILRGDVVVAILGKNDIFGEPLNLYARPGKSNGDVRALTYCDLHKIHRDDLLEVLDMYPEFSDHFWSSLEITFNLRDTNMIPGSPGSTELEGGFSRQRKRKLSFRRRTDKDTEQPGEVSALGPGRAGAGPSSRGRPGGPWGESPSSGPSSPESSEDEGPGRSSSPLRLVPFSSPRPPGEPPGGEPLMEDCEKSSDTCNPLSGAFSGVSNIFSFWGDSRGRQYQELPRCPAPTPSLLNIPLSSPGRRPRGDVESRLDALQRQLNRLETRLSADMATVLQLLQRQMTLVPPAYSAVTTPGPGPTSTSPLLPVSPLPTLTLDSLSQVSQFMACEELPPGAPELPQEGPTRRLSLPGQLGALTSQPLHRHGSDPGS

[17] = tested on: Escherichia coli; assay: Antimicrobial activity against Escherichia coli after 18 to 20 hrs by broth microdilution; assay type: functional; in short: as §2
[18] = tested on: Staphylococcus aureus; assay: Antimicrobial activity against methicillin-susceptible Staphylococcus aureus after 18 to 20 hrs by broth microdilution; assay type: functional; in short: as §2
[19] = biological target: Sodium channel protein type 5 subunit alpha (Homo sapiens, UniProt Q14524); assay: Inhibition of […] channel Nav1.5 (unknown origin)
Sodium channel protein type 5 subunit alpha, sequence (Q14524 whole entry): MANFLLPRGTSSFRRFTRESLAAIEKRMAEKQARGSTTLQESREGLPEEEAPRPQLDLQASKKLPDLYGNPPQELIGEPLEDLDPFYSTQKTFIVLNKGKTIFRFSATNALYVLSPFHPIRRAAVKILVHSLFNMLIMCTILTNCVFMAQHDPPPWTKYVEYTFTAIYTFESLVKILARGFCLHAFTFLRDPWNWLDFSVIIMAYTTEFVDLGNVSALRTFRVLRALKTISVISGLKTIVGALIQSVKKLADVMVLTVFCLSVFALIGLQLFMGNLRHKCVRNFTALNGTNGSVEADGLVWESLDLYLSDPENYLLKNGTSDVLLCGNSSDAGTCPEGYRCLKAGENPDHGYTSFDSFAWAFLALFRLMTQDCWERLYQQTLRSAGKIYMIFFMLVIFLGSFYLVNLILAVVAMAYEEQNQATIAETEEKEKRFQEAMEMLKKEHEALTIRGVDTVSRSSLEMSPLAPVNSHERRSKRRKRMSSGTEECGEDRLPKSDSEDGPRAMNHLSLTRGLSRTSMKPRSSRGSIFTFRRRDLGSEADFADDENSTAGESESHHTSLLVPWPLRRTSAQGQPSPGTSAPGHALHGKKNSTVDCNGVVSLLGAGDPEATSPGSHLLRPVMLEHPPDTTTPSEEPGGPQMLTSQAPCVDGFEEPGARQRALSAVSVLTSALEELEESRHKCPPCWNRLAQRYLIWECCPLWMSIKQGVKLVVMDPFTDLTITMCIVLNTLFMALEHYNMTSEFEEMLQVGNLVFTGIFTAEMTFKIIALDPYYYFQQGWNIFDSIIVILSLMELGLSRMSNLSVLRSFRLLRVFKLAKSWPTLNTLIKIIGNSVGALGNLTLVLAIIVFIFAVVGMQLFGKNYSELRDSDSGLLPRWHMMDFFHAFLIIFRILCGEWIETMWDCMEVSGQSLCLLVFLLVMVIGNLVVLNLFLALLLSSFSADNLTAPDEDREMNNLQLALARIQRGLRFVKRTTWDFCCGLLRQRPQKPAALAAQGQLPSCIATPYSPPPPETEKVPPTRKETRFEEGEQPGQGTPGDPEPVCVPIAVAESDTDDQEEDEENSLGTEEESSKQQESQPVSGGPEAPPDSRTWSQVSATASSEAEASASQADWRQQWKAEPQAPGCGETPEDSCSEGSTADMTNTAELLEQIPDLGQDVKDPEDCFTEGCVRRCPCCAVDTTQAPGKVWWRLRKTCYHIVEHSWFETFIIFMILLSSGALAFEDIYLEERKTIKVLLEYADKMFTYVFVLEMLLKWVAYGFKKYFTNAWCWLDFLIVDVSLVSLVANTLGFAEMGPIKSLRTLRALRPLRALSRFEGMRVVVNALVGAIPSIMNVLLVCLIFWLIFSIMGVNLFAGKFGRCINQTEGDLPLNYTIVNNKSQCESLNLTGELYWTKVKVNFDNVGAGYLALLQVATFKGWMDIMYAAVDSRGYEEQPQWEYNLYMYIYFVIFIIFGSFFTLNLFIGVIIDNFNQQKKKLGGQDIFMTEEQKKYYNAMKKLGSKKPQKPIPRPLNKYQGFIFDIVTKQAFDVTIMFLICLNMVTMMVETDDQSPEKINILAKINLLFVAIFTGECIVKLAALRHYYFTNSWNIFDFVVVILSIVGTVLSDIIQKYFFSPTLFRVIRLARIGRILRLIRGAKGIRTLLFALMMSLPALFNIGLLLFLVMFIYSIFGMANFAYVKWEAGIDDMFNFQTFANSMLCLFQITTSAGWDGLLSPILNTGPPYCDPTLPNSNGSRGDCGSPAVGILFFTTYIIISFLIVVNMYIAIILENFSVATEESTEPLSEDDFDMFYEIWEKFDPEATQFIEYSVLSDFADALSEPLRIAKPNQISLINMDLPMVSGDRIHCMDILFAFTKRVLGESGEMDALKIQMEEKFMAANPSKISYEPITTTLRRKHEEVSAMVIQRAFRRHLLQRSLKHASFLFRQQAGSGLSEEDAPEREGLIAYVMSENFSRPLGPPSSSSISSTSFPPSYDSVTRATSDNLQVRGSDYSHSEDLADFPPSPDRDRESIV
In short: (§3)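 Automated IonWorks patch clamp was run on CHO or HEK cells expressing each channel. A channel-specific voltage pulse was applied before compound and again about 3 min after addition.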

[20] = biological target: Potassium voltage-gated channel subfamily A member 5 (Homo sapiens, UniProt P22460); assay: Inhibition of potassium channel Kv1.5 (unknown origin); in short: as §3
Potassium voltage-gated channel subfamily A member 5, sequence (P22460 whole entry): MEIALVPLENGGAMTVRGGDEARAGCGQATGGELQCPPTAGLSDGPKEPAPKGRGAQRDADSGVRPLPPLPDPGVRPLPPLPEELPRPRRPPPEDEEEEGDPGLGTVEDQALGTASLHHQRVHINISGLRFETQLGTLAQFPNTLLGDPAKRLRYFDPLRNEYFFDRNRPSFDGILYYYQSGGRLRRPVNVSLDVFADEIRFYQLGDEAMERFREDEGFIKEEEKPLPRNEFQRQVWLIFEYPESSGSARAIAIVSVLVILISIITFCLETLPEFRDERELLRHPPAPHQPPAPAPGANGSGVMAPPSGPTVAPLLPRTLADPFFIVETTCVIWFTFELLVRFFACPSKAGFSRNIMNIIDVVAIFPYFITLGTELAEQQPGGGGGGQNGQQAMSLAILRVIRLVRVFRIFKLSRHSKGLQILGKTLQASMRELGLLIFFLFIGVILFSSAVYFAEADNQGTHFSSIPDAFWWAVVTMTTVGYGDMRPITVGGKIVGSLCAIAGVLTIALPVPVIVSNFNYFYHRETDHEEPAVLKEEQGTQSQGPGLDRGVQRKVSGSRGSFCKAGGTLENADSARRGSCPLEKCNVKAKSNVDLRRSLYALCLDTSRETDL

[21] = biological target: Voltage-dependent T-type calcium channel subunit alpha-1H (Homo sapiens, UniProt O95180); assay: Inhibition of […] channel Cav3.2 (unknown origin); in short: as §3
[22] = Half life in beagle dog at 10 mg/kg, iv; assay type: ADME, organism-based, Canis lupus familiaris; design: dose 10 mg/kg, route intravenous; conditions: in vivo; in short: as §1
[23] = Half life in rat at 10 mg/kg, iv; assay type: ADME, organism-based; design: dose 10 mg/kg, route intravenous; conditions: in vivo; in short: as §1
[24] = tested on: Pseudomonas aeruginosa; assay: Antimicrobial activity against Pseudomonas aeruginosa clinical isolate after 18 to 20 hrs by broth microdilution; assay type: functional; in short: as §2
[25] = Volume of distribution in rat at 10 mg/kg, iv; assay type: ADME, organism-based; design: dose 10 mg/kg, route intravenous; conditions: in vivo; in short: as §1
[26] = biological target: T1, Potassium voltage-gated channel subfamily KQT member 1 (Homo sapiens, UniProt P51787); assay: Inhibition of potassium channel IKs (unknown origin); in short: as §3
T1 sequence (P51787 whole entry): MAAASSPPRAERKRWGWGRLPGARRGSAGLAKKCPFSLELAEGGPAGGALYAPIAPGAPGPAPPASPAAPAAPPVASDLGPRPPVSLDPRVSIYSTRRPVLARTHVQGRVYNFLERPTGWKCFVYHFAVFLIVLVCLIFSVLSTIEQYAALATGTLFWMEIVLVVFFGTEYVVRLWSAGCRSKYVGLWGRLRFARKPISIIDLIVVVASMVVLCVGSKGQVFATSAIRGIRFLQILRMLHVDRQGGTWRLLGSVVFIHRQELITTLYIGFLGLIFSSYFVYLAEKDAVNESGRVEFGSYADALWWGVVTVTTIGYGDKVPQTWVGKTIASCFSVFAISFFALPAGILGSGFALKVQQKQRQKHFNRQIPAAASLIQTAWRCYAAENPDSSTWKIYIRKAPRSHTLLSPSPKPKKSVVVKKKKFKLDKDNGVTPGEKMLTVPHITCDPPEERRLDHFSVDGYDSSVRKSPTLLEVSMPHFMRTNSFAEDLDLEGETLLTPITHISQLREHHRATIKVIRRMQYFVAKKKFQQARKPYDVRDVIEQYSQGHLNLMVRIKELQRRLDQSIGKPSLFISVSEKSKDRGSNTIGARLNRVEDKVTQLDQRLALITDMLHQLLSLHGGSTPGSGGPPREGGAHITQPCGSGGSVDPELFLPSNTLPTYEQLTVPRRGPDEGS

[27] = biological target: Voltage-dependent L-type calcium channel subunit alpha-1C (Homo sapiens, UniProt Q13936); assay: Inhibition of […] channel Cav1.2 (unknown origin); in short: as §3

Sodium-dependent serotonin transporter (Homo sapiens), sequence (P31645 whole entry, looked up): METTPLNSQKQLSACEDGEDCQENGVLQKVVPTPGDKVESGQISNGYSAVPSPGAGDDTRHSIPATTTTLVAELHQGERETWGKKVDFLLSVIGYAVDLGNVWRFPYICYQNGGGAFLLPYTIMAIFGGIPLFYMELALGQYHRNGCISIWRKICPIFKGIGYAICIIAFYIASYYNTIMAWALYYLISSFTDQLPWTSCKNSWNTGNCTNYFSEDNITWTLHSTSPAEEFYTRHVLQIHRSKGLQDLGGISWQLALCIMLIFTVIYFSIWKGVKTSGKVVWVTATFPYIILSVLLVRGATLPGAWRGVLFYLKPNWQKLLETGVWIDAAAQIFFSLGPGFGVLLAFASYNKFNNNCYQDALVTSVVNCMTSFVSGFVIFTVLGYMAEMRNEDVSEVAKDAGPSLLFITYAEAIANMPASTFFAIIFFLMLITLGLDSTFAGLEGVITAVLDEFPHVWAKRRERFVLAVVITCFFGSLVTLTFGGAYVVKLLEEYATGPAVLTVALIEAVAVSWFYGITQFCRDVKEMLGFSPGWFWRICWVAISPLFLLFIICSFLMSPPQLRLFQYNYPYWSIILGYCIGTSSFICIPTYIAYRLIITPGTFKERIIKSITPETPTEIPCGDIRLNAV

Structure (SMILES) | logD [2] | MIC90 [5] | solubility [6] | MIC90 [7] | fraction unbound [12] | IC50 [13] | IC50 [16] | MIC90 [18] | further results
COc1cnc2ccc(=O)n(C[C@H](N)[C@H]3CC[C@H](NCc4ccc5c(n4)NC(=O)CO5)CC3)c2c1 | -0.86 | 1 µg/mL (≈ 2.09 µM) | > 333 µM | 0.5 µg/mL (≈ 1.04 µM) | 0.78 | 2 nM | > 333000 nM | 8 µg/mL (≈ 16.7 µM) | inhibition [1]: 32%; inhibition [3]: 52%; clearance [4]: 47 mL/min/kg; AUC [8]: 3900 ng·h/mL; inhibition [9]: 32%; Vd [10]: 2.7 L/kg; MIC90 [11]: 8 µg/mL (≈ 16.7 µM); AUC [14]: 3800 ng·h/mL; clearance [15]: 14 mL/min/kg; MIC90 [17]: 0.5 µg/mL (≈ 1.04 µM); IC50 [19]: > 333000 nM; IC50 [20]: > 333000 nM; IC50 [21]: > 333000 nM; half-life [22]: 8 h; half-life [23]: 9 h; MIC90 [24]: 4 µg/mL (≈ 8.36 µM); Vd [25]: 13 L/kg; IC50 [26]: > 333000 nM; IC50 [27]: > 333000 nM
COc1ccc2ncc(=O)n(CC(N)C3(F)CCC(NCc4ccc5c(n4)NC(=O)CO5)CC3)c2c1 (racemic) | 0.25 | 8 µg/mL (≈ 16.1 µM) | > 333 µM | 2 µg/mL (≈ 4.03 µM) | 0.68 | 5 nM | > 33000 nM | 0.5 µg/mL (≈ 1.01 µM) | 
COc1cc2c(cc1F)ncc(=O)n2C[C@H](N)[C@H]1CC[C@H](NCc2ncc3c(n2)NC(=O)CO3)CC1 | -0.42 | 2 µg/mL (≈ 4.02 µM) | > 333 µM | 2 µg/mL (≈ 4.02 µM) | 0.56 | 4 nM | > 333000 nM | 4 µg/mL (≈ 8.04 µM) | 
COc1ccc2ccc(=O)n(C[C@H](N)[C@H]3CC[C@H](NCc4ncc5c(n4)NC(=O)CO5)CC3)c2c1 | -0.54 | 2 µg/mL (≈ 4.18 µM) | > 333 µM | 0.5 µg/mL (≈ 1.04 µM) | 0.71 | 5 nM | > 100000 nM | 8 µg/mL (≈ 16.7 µM) | 
C[C@H]1COc2c(N3CCN(C)CC3)c(F)cc3c(=O)c(C(=O)O)cn1c23.C[C@H]1COc2c(N3CCN(C)CC3)c(F)cc3c(=O)c(C(=O)O)cn1c23.O [LEVOFLOXACIN] |  |  |  |  |  |  |  |  | MIC90 [11]: 64 µg/mL; MIC90 [17]: 16 µg/mL; MIC90 [24]: 16 µg/mL
N[C@@H](Cn1c(=O)ccc2ncc(F)cc21)[C@H]1CC[C@H](NCc2ccc3c(n2)NC(=O)CO3)CC1 | -1.02 | 2 µg/mL (≈ 4.29 µM) | > 333 µM | 1 µg/mL (≈ 2.14 µM) |  | 34 nM | > 100000 nM | 16 µg/mL (≈ 34.3 µM) | 
CNC(Cn1c(=O)cnc2cc(F)c(OC)cc21)[C@H]1CC[C@H](NCc2ncc3c(n2)NC(=O)CO3)CC1 (mixture of isomers) |  | > 64 µg/mL | > 333 µM | 16 µg/mL (≈ 31.3 µM) |  | 39 nM |  | 64 µg/mL (≈ 125 µM) | 
COc1ccc2ncc(=O)n(C[C@H](N)[C@H]3CC[C@H](NCc4ncc5c(n4)NC(=O)CO5)CC3)c2c1 | -0.48 | 0.5 µg/mL (≈ 1.04 µM) | > 333 µM | 0.2 µg/mL (≈ 0.417 µM) | 0.6 | 2 nM | > 333000 nM | 1 µg/mL (≈ 2.09 µM) | 
COc1ccc2ncc(=O)n(CC[C@]3(N)CC[C@H](NCc4ccc5c(n4)NC(=O)CO5)CC3)c2c1 |  | 8 µg/mL (≈ 16.7 µM) | > 333 µM | 1 µg/mL (≈ 2.09 µM) |  | 2 nM |  | 2 µg/mL (≈ 4.18 µM) | 
Cc1cc(=O)n(C[C@H](N)[C@H]2CC[C@H](NCc3ccc4c(n3)NC(=O)CO4)CC2)c2cc(F)ccc12 | -0.05 | 0.5 µg/mL (≈ 1.04 µM) | > 333 µM | 0.5 µg/mL (≈ 1.04 µM) | 0.64 | 3 nM |  | 1 µg/mL (≈ 2.09 µM) | 
COc1cnc2ccc(=O)n(C[C@@H](N)[C@H]3CC[C@H](NCc4ccc5c(n4)NC(=O)CO5)CC3)c2c1 | -0.84 | 16 µg/mL (≈ 33.4 µM) | > 333 µM | 8 µg/mL (≈ 16.7 µM) | > 0.7 | 33 nM | > 100000 nM | 128 µg/mL (≈ 267 µM) | 
COc1ccc2ncc(=O)n(C[C@H](N)[C@H]3CC[C@H](NCc4ccc5c(n4)NC(=O)CO5)CC3)c2c1 | -0.36 | 0.5 µg/mL (≈ 1.04 µM) | > 333 µM | 0.5 µg/mL (≈ 1.04 µM) | 0.7 | 1 nM | > 333000 nM | 1 µg/mL (≈ 2.09 µM) | 
N[C@@H](Cn1c(=O)cnc2ccc(F)cc21)[C@H]1CC[C@H](NCc2ccc3c(n2)NC(=O)CO3)CC1 | -0.41 | 0.25 µg/mL (≈ 0.536 µM) | > 333 µM | < 0.06 µg/mL | 0.7 | 28 nM | 174000 nM | 1 µg/mL (≈ 2.14 µM) | 
Cc1cc(=O)n(C[C@H](N)[C@H]2CC[C@H](NCc3ncc4c(n3)NC(=O)CO4)CC2)c2cc(F)ccc12 | 0.06 | 2 µg/mL (≈ 4.16 µM) | > 333 µM | 0.5 µg/mL (≈ 1.04 µM) | 0.66 | 2 nM | > 333000 nM | 4 µg/mL (≈ 8.32 µM) | 
